The values that follow come from ChEMBL document CHEMBL3352531, “Syntheses, neural protective activities, and inhibition of glycogen synthase kinase-3β of substituted quinolines” (Bioorg Med Chem Lett, 2014).

For orientation: pEC50 means −log10 of the EC50, conventionally taken in molar units.

pEC50: −log10 of the molar value.

Data set [1] can be described thus: Neuroprotective activity in oligomeric amyloid beta peptide-induced human MC65 cells assessed as cell viability by MTT assay. It is filed as functional, cell-based. The essentials: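 Protection against Aβ oligomer-induced toxicity in MC65 cells, reported as EC50 (median effective concentration).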
In general terms: Tetrazolium assays rely on reduction of a dye to a coloured formazan, in cell work by metabolically active cells.

The nature of data set [2]: Cytotoxicity against human MC65 cells by MTT assay. As to conditions: read-out: TC50 (the source's name). It is filed as cell-based. Put shortly: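 MC65 cells kept with tetracycline in the medium to suppress C99 production, so the cells survive and compound toxicity alone is measured. Reported as TC50 (median toxic concentration).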
Data set [3] can be described thus: Drug uptake in CD1 mouse brain at 5 mg/kg, po daily for 75 days. As to conditions: read-out: Drug uptake. Also noted: dose 5 mg/kg, route oral. It is filed as ADME, organism-based. Put shortly: (§1)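 CD1 mice received 5 mg/Kg by oral gavage once daily for 75 days (four treated, two untreated). Compound in tissues and plasma was quantified by a previously reported procedure and expressed in µM as mean ± standard deviation (n = 4).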

Data set [4] in a line: Drug uptake in CD1 mouse pancreas at 5 mg/kg, po daily for 75 days. It is filed as ADME, organism-based. Also noted: dose 5 mg/kg, route oral. As to conditions: read-out: Drug uptake. Put shortly:
as §1

The nature of data set [5]: Drug uptake in CD1 mouse liver at 5 mg/kg, po daily for 75 days. It is filed as ADME, organism-based. The arrangement: dose 5 mg/kg, route oral. As to conditions: read-out: Drug uptake. The essentials: as §1
Data set [6] in a line: Drug uptake in CD1 mouse kidney at 5 mg/kg, po daily for 75 days. It is filed as ADME, organism-based. The arrangement: dose 5 mg/kg, route oral. As to conditions: read-out: Drug uptake. The essentials: as §1
Data set [7] concerns Lung. The data set is described as follows: Drug uptake in CD1 mouse lung at 5 mg/kg, po daily for 75 days. It is filed as ADME, organism-based. Also noted: dose 5 mg/kg, route oral. As to conditions: in vivo, 1800 h. Put shortly: as §1
A short description of data set [8]: Drug uptake in CD1 mouse plasma at 5 mg/kg, po daily for 75 days. The arrangement: dose 5 mg/kg, route oral. It is filed as ADME, organism-based. Put shortly:
as §1

Data set [9] deals with Mus musculus. The experiment in a line: Toxicity in CD1 mouse assessed as effect on locomotion at 5 mg/kg, po daily for 75 days by Versamax chamber test. It is filed as organism-based. The arrangement: dose 5 mg/kg, route oral. As to conditions: in vivo, 1800 h. Put shortly:
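After 75 days of daily 5 mg/Kg oral gavage, control and treated mice were acclimatized for 15 min in a Versamax chamber, then their movements were monitored. Measures were clockwise and counter-clockwise activity, total distance, rest time, and vertical and horizontal activity, compared against control.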

The test system of data set [10] is Mus musculus. The data set is described as follows: Toxicity in CD1 mouse assessed as effect on aspartate aminotransferase activity at 5 mg/kg, po daily for 75 days. The arrangement: dose 5 mg/kg, route oral. It is filed as organism-based. As to conditions: in vivo, 1800 h. The essentials:
(§2)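 After 75 days of daily oral gavage at 5 mg/kg, mice were sacrificed and blood was drawn from the heart into a heparinized syringe. Plasma was separated at once by centrifugation at 10,000 x g for 5 min. ALT and AST activities were measured with a commercial kit and compared between control and treated mice.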

Data set [11] concerns Mus musculus. The data set is described as follows: Toxicity in CD1 mouse assessed as effect on alanine transaminase activity at 5 mg/kg, po daily for 75 days. It is filed as organism-based. Also noted: dose 5 mg/kg, route oral. As to conditions: in vivo, 1800 h. Put shortly:
as §2

On to `COc1cc(NCCCN)c2nccc(C)c2c1Oc1cccc(F)c1`, for which the pEC50 in [1] was 6.22. In addition, the CC50 in data set [2] turned out to be 7280 nM.

Turning to `COc1cc(CNc2cc(OC)c(Oc3cccc(C(F)(F)F)c3)c3c(C)ccnc23)cc(OC)c1O`, the pEC50 in data set [1] was 6.32. Also, in data set [2], the CC50 was determined as 2910 nM.

For the compound `COc1cc(NCCC(N)=O)c2nccc(C)c2c1Oc1cccc(C(F)(F)F)c1`, in data set [1], the pEC50 was 6.30. Moreover, in [2], the CC50 was greater than 50000 nM.

Consider `COc1cc(NCc2ccc(O)cc2)c2nccc(C)c2c1Oc1cccc(F)c1`, for which, in data set [1], the pEC50 is 6.15. In addition, in [2], the CC50 was determined as 2600 nM.

As for `COc1cc(NCCCN)c2nccc(C)c2c1Oc1cccc(C(F)(F)F)c1`, the pEC50 in data set [1] was 6.82. The CC50 in data set [2] amounted to 2100 nM.

Turning to `Cc1ccnc2c(NCc3ccc(O)cc3)cc(O)c(Oc3cccc(C(F)(F)F)c3)c12`, in data set [2], the CC50 was 3310 nM.

On to `COc1cc(NCc2nccs2)c2nccc(C)c2c1Oc1cccc(C(F)(F)F)c1`, for which, in data set [1], the pEC50 was 5.62. The CC50 in [2] was found to be 20300 nM.

As for `COc1cc(NCc2ccc(O)cc2)c2nccc(C)c2c1Oc1ccccc1`, in data set [1], the pEC50 is 6.28. For the same compound, the CC50 in data set [2] amounted to 4010 nM.

Take `COc1cc(NCc2ccc(O)cc2)c2nccc(C)c2c1`: the pEC50 in data set [1] is 5.58. Moreover, the CC50 in data set [2] turned out to be 20500 nM.

In the case of `COc1cc(NC(=O)c2ccco2)c2nccc(C)c2c1Oc1cccc(C(F)(F)F)c1`, the pEC50 in data set [1] was 5.46. Besides, in [2], the CC50 is greater than 50000 nM.

As to `COc1cc(NCc2cccc3cccnc23)c2nccc(C)c2c1Oc1cccc(C(F)(F)F)c1`, the pEC50 in data set [1] was 6.72. For the same compound, the CC50 in data set [2] was greater than 50000 nM.

For the compound `COc1cc(NCc2ccc(-c3ccccc3)s2)c2nccc(C)c2c1Oc1cccc(C(F)(F)F)c1`, in [1], the pEC50 was 6.41. In data set [2], the CC50 is 14500 nM.

Take `COc1cc(NCCCN)c2nccc(C)c2c1Oc1ccccc1`: in [1], the pEC50 was 6.38. The CC50 in data set [2] was 8160 nM.

For `COc1cc(NCCCN)c2nccc(C)c2c1`, in data set [1], the pEC50 is 4.75. For the same compound, the CC50 in data set [2] was greater than 50000 nM.

On to `COc1cc(NCc2ccc(O)cc2)c2nccc(C)c2c1Oc1cccc(C(F)(F)F)c1`, for which the negative-log EC50 (pEC50) in [1] was 6.92. The CC50 in data set [2] came to 1380 nM. For the same compound, the concentration at 1800 h in [3] came to 24.4 µM; in data set [4], 26.5 µM; in data set [5], 7.1 µM; in data set [6], 16.1 µM; in data set [8] it was 4.5 µM. The Drug uptake result in data set [7] is given as “NotTraceable”. For the same compound, the Activity entry in [9], in [10] and in data set [11] was “Non-toxic” each time.

For `COc1cc(NCc2cc3ccccc3o2)c2nccc(C)c2c1Oc1cccc(C(F)(F)F)c1`, the pEC50 in data set [1] was 6.34. Also, the CC50 in data set [2] is greater than 50000 nM.
